The subject of series [1] is Mus musculus. As to the kind of experiment: Phototoxicity in Swiss albino mouse assessed as erythema incidence at 140 mg/kg, po after 24 hrs of irradiation. The class given is organism-based. Further details: dose 140 mg/kg, route oral. The following applies: in vivo. The method, boiled down: (§1)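 Female Swiss albino mice (about 2 months, 20–25 g), fasted at least 18 h, received a single oral gavage of 140 mg/kg. Groups: six per group; lomefloxacin HCl 140 mg/kg; vehicle 0.5% aqueous sodium carboxymethylcellulose at 10 ml/kg. Mice were UV-irradiated for 4 h (about 18 J/cm²). Both ears were scored for erythema, edema and ear thickness (left/right averaged) pre-dose, at end of irradiation, and at about 24, 48, 72 and 96 h. Ear thickness change from baseline was tested by Student's t-tests.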

In series [2] the test system is Mus musculus. As to the kind of experiment: Phototoxicity in Swiss albino mouse assessed as ear thickness at 140 mg/kg, po after 24 hrs of irradiation. The class given is organism-based. Set-up: dose 140 mg/kg, route oral. The following applies: in vivo. The method in brief: as §1
Series [3] concerns Mus musculus. Put plainly: Phototoxicity in Swiss albino mouse assessed as erythema incidence at 140 mg/kg, po after 96 hrs of irradiation. The class given is organism-based. Further details: dose 140 mg/kg, route oral. The note with it: in vivo. The method, boiled down: as §1
The subject of a further series is Vero. Put plainly: Cytotoxicity against african green monkey Vero cells after 72 hrs by MTT assay. The class given is cell-based. The following applies: Chlorocebus sabaeus. The method, boiled down:
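Vero mammalian cells were exposed to compounds for 72 h, with testing at 62.5 µg/ml. Viability was read as cellular conversion of MTT to formazan (non-radioactive cell proliferation kit), and IC50 was reported.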

Series [4] relates to Mycobacterium tuberculosis. Put plainly: Antimycobacterial activity against Mycobacterium tuberculosis ATCC 35801 infected in CD1 mouse assessed as bacterial load in lung at 50 mg/kg, ip after 10 days. Type of series: functional. The following applies: route intraperitoneal. The method, boiled down:
(§2)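 Six-week-old female CD-1 mice, six per group, infected intravenously via caudal vein with ~10⁷ viable M. tuberculosis ATCC 35801. Intraperitoneal dosing began 10 days after inoculation and ran 10 days. On day 35 post-infection, spleens and right lungs were removed and homogenized. Serial 10-fold dilutions were plated on 7H10 agar (37 °C, ambient air, 4 weeks). Log CFU compared against vehicle-treated controls.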

Series [5] relates to Mycobacterium tuberculosis. As to the kind of experiment: Antimycobacterial activity against Mycobacterium tuberculosis H37Rv by agar dilution method. The class given is functional. The method, boiled down:
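MIC by agar dilution on Middlebrook 7H11 agar supplemented with OADC, following an NCCLS-like procedure, run in duplicate. The MDR-TB clinical isolate was resistant to isoniazid, rifampicin, ethambutol and ofloxacin.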
A general note: In agar dilution, organisms are placed on agar that contains the substance at set levels.

The subject of series [6] is Mus musculus. Put plainly: Phototoxicity in Swiss albino mouse assessed as ear thickness at 140 mg/kg, po after 72 hrs of irradiation. The class given is organism-based. Set-up: dose 140 mg/kg, route oral. The note with it: in vivo. The method in brief:
as §1

Series [7] has as its system Mycobacterium tuberculosis. Put plainly: Antimycobacterial activity against Mycobacterium tuberculosis ATCC 35801 infected in CD1 mouse assessed as bacterial load in spleen at 50 mg/kg, ip after 10 days. Type of series: functional. The following applies: route intraperitoneal. The method, boiled down: as §2
Series [8] relates to Mus musculus. Put plainly: Phototoxicity in Swiss albino mouse assessed as ear thickness at 140 mg/kg, po after 4 hrs of irradiation. Type of series: organism-based. Further details: dose 140 mg/kg, route oral. The following applies: in vivo. The method, boiled down: as §1
In series [9] the test system is Mus musculus. Put plainly: Phototoxicity in Swiss albino mouse assessed as ear thickness at 140 mg/kg, po after 48 hrs of irradiation. The class given is organism-based. Further details: dose 140 mg/kg, route oral. The note with it: in vivo. The method, boiled down: as §1
For series [10], the system named is Mus musculus. As to the kind of experiment: (§3) Phototoxicity in Swiss albino mouse assessed as erythema incidence at 140 mg/kg, po after 48 hrs of irradiation. Type of series: organism-based. The note with it: in vivo. Further details: dose 140 mg/kg, route oral. The method, boiled down:
as §1

Series [11] relates to Mus musculus. Described as §3. The class given is organism-based. Set-up: dose 140 mg/kg, route oral. The following applies: in vivo. The method in brief:
as §1
This is another data set of the same source.

Series [12] in a line: Inhibition of Mycobacterium smegmatis DNA gyrase supercoiling activity. Further details: species or system Mycolicibacterium smegmatis.
The test system of series [13] is Mycolicibacterium smegmatis. As to the kind of experiment: Antimycobacterial activity against Mycobacterium smegmatis MC2 by agar dilution method. The class given is functional. The method, boiled down:
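Agar dilution on Middlebrook 7H11 agar supplemented with OADC, following an NCCLS-like procedure; MIC determined in duplicate against M. smegmatis ATCC 14468 (MC²).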

Series [14] in a line: Selectivity index, ratio of IC50 for african green monkey Vero cells to MIC for Mycobacterium tuberculosis H37Rv. Type of series: functional. The method in brief: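 Vero cells were exposed for 72 h, with viability read by MTT conversion to formazan to give the IC50. The MIC against H37Rv was by duplicate agar dilution on OADC-supplemented Middlebrook 7H11 agar. Index = Vero IC50 / MIC.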

Series [15] concerns Mus musculus. As to the kind of experiment: Phototoxicity in Swiss albino mouse assessed as ear thickness at 140 mg/kg, po after 96 hrs of irradiation. Type of series: organism-based. Set-up: dose 140 mg/kg, route oral. The following applies: in vivo. The method, boiled down: as §1
Series [16] relates to Mycobacterium tuberculosis. Put plainly: Antimycobacterial activity against Mycobacterium tuberculosis ATCC 35801 infected in CD1 mouse assessed as bacterial load in spleen at 25 mg/kg, ip after 10 days. Type of series: functional. The note with it: route intraperitoneal. The method, boiled down:
as §2

The subject of series [17] is Mycobacterium tuberculosis. Put plainly: Antimycobacterial activity against Mycobacterium tuberculosis ATCC 35801 infected in CD1 mouse assessed as bacterial load in lung at 25 mg/kg, ip after 10 days. The note with it: route intraperitoneal. Type of series: functional. The method in brief: as §2

≈ marks a conversion by molar mass, not a printed value. Where only a bound is given, the exact number is not on record here.

Consider `CCN(CC)C(=O)C1CCCN(c2cc3c(cc2F)c(=O)c(C(=O)O)c2sc4ccccc4n23)C1` (stereo unspecified), for which the Activity entry was “Non-toxic” in the series on Mus musculus [1]; 0.29 mm with Mus musculus [2]; “Non-toxic” in the series on Mus musculus [3]; 0.3 mm in the series on Mus musculus [6]; 0.29 mm in the series on Mus musculus [8]; 0.29 mm in the series with Mus musculus [9]. For the same compound, the values for the Activity entry in the series with Mus musculus [10], with Mus musculus [11] and in the series with Mus musculus [15] were “Non-toxic”, “Non-toxic” and 0.28 mm, respectively. Besides, the figures for the IC50 (in the series with Vero; in [12]) were 126 µM and 40 µg/mL (≈ 80.7 µM), respectively. Besides, the Log10 cfu in series [4] is on record as 5.21; in [7], 5.9. Moreover, the minimal inhibitory concentration (MIC) – broadly, the lowest concentration found to suppress growth – in [5] was determined as 0.18 µM (≈ 0.0892 µg/mL); in series [13] it was 3.15 µM (≈ 1.56 µg/mL). Further, in series [14], the Selectivity index was determined as 1576.
For the compound `COc1c(N2CCNC(C)C2)c(F)cc2c(=O)c(C(=O)O)cn(C3CC3)c12` (stereo unspecified) [GATIFLOXACIN], the IC50 – broadly, the concentration needed to halve the response being measured – with Vero is over 155 µM. The Log10 cfu in series [4] came to 6.02; in series [7], 6.92. The values for the MIC in series [5] and in [13] were 1.04 µM (≈ 0.39 µg/mL) and 2.08 µM (≈ 0.781 µg/mL), respectively.
In the series with Vero, `NNC(=O)c1ccncc1` [ISONIAZID] had an IC50 of over 456 µM. The Log10 cfu in series [16] was 4.71; in series [17], 5.86. Further, the MIC in series [5] is 0.36 µM (≈ 0.0494 µg/mL); in series [13], 45.6 µM (≈ 6.25 µg/mL).

These data come from ChEMBL document CHEMBL1142419, “Antimycobacterial activities of novel 2-(sub)-3-fluoro/nitro-5,12-dihydro-5-oxobenzothiazolo[3,2-a]quinoline-6-carboxylic acid” (Bioorg Med Chem, 2008).
